Values joined by “and” are separate entries in the source; they are usually repeats but may differ in a detail not shown here. Equal values may be shown once. Read-outs that look alike come from different tables or passages of the source. Each block holds one molecule with its values, some of them ahead of it.
Tests used:
[1] = biological target: T1, TSPO (Rattus norvegicus, UniProt P16257); details: earlier study; cited from earlier work
[2] = biological target: T1, TSPO; type: binding; details: C6 glioma cell lysate; for IC50: read-out: TSPO binding affinity (IC50), competition with [^3H]PK 11195 (0.6 nM), 2 h at 25 °C
Outline: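 C6 cells PBS-washed, then freeze-thawed three times in lysis buffer (5.0 mM HEPES, mannitol, sucrose, benzamidine, MgCl2, pH 7.4); lysate 0.5 mg/ml. Lysate incubated with [3H]PK 11195 (final 0.6 nM) and test compound (10−5 to 10−14 M), 2 h, 25 °C. Rapid filtration onto polyethylenimine-presoaked filters, scintillation counting. IC50 fitted in triplicate; fold values are IC50 ratios.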

[3] = biological target: T1, TSPO; details: mean ± SEM, n = 5, cited from earlier work
[4] = biological target: T1, TSPO; assay: Compartmental modeling of dynamic PET data; type: in vivo; details: for VT ratio between tumor and normal brain: from VT values of Table 1; for K1/k2 / VT / k3/k4 (BPND): mean ± SEM, n = 7
[5] = system: C6 glioma; assay: In vivo uptake of [^18F]VUIIS1018A, 60-min dynamic PET in C6 glioma-bearing rats; set-up: species or system rat
Outline: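 Male Wistar rats, 1.0 × 10^5 C6 glioma cells implanted stereotactically in right hemisphere 2 weeks before imaging; tumours confirmed by T2-weighted MRI at 4.7T. Venous and arterial catheters placed. 18F-labelled tracer 1.1 ± 0.3 mCi given via jugular catheter in microPET; 60-min listmode dynamic scan (32 frames), CT attenuation correction, 2D OSEM reconstruction. Tumour and contralateral brain VOIs gave time-activity curves.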

[6] = biological target: T1, TSPO; type: in vivo; details: blocking with [^19F]VUIIS1018A 10 mg/kg 5 min before tracer
Outline: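 C6 glioma-bearing male Wistar rats, catheterised venous and arterial. Unlabelled (19F) analogue of tracer, 10 mg/kg, given 5 min before 18F tracer (1.1 ± 0.3 mCi, jugular catheter), then 60-min dynamic microPET with CT attenuation correction. Time-activity curves from tumour and contralateral brain VOIs. BPND maps by SRTM2, normal cerebrum as reference tissue. n = 3.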

Compound: CCc1cc(CC)n2nc(-c3ccc(OCCF)cc3)c(CC(=O)N(CC)CC)c2n1 [VUIIS1008, 2-(5,7-diethyl-2-(4-(2-fluoroethoxy)phenyl)pyrazolo[1,5-a]pyrimidin-3-yl)-N,N-diethylacetamide]
fold enhancement in binding affinity compared to DPA-714 [1]: 36 fold

fold enhancement in binding affinity compared with DPA-714 ([2]; ratio of IC50 values): ~700 fold
fold enhancement in binding affinity compared with VUIIS1008 ([2]; ratio of IC50 values): 20 fold
IC50 [2]: 0.0162 nM
Compound: CCCCc1cc(C)nc2c(CC(=O)N(CC)CC)c(-c3ccc(OCCF)cc3)nn12 [VUIIS1018A]

fold lower binding affinity than VUIIS1018A ([2]; ratio of IC50 values): 6000 fold
IC50 [2]: 100 nM
Compound: CCCCc1cc(C)n2nc(-c3ccc(OCCF)cc3)c(CC(=O)N(CC)CC)c2n1 [VUIIS1018B]

VT ratio between tumor and normal brain [4]: 6.0
Compound: CCc1cc(CC)n2nc(-c3ccc(OCC[18F])cc3)c(CC(=O)N(CC)CC)c2n1 [[^18F]VUIIS1008, 2-(5,7-Diethyl-2-(4-(2-[^18?F]fluoroethoxy)phenyl)pyrazolo[1,5-a]pyrimidin-3-yl)-N,N-diethylacetamide]
K1/k2 ([3]; Brain): 0.855 ± 0.325
VT ([3]; Brain): 4.210 ± 1.612
k3/k4 (BPND) ([3]; Brain): 4.435 ± 1.387
k3/k4 (BPND) ([3]; Brain, listed as [^18 F]VUIIS1008): 4.43
K1/k2 ([3]; Tumor): 1.902 ± 0.816
VT ([3]; Tumor): 25.224 ± 10.035
k3/k4 (BPND) ([3]; Tumor): 12.63 and 12.634 ± 1.406

fold enhancement in binding affinity compared with DPA-714 ([2]; ratio of IC50 values): approximately 700 fold
fold enhancement in binding affinity compared with DPA-714 ([2]; ratio of IC50 values, listed as [^18 F]VUIIS1018A): 700 fold
circulating plasma radioactivity compared with the unblocked scenario [6]: significantly elevated
effect of blocking dose on accumulation in the normal brain [6]: insignificant effect
overall reduction in tumor PET signal ([6]; mean ± SD, n = 3): 48.3 ± 2.8%
K1/k2 ([4]; Brain): 0.311 ± 0.036
VT ([4]; Brain): 1.214 ± 0.190
k3/k4 (BPND) ([4]; Brain): 2.91 and 2.913 ± 0.456
K1/k2 ([4]; Tumor): 0.532 ± 0.130
VT ([4]; Tumor): 11.036 ± 3.731
k3/k4 (BPND) ([4]; Tumor): 23.10 and 23.097 ± 4.757
VT ratio between tumor and normal brain [4]: 9.1
fold higher k3/k4 in tumor compared with healthy brain ([4]; from k3/k4 values of Table 1): 8 fold
Compound: CCCCc1cc(C)nc2c(CC(=O)N(CC)CC)c(-c3ccc(OCC[18F])cc3)nn12 [[^18F]VUIIS1018A, 2-(7-Butyl-2-(4-(2-[^18F]Fluoroethoxy)phenyl)-5-Methylpyrazolo[1,5-a] Pyrimidin-3-yl)-N,N-Diethylacetamide]
accumulation in C6 gliomas [5]: robust accumulation
accumulation in normal brain [5]: negligible accumulation

Reference: paper PMC6953265 (Molecular imaging and biology, 2019)
